Measurements taken from ChEMBL document CHEMBL1138590, “Discovery of novel dihydro-9,10-ethano-anthracene carboxamides as glucocorticoid receptor modulators” (Bioorg Med Chem Lett, 2009).
pEC50, pKi: −log10 of the molar value.

Assays:
Androgen receptor = biological target: T1, Androgen receptor (Homo sapiens, UniProt P10275); experiment: Displacement of fluorescently labeled ligand from androgen receptor by fluorescence polarization assay
T1 sequence (P10275 whole entry): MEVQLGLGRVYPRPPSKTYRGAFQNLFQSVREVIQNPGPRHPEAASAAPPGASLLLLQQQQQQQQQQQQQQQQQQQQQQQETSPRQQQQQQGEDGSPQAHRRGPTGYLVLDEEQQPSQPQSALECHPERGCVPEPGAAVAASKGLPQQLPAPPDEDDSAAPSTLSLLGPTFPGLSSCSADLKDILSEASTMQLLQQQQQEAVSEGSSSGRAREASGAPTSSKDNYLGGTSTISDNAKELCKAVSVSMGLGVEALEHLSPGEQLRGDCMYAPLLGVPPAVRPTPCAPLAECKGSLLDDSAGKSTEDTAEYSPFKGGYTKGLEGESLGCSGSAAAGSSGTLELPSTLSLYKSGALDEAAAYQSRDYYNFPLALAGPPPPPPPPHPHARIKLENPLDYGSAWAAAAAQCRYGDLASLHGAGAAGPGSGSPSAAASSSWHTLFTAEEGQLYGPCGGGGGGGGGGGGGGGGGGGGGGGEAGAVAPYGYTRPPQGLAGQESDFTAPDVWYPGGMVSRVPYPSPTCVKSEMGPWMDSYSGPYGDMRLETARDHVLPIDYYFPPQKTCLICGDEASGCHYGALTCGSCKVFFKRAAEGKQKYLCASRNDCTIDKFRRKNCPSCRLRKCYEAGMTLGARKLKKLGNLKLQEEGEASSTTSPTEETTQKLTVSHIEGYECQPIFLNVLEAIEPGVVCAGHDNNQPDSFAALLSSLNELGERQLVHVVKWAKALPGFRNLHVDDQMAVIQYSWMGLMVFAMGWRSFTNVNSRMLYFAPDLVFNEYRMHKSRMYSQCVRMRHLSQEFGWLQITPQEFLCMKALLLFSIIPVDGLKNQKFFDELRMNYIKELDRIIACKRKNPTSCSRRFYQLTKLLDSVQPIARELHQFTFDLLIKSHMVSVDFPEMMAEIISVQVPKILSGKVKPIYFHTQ

Glucocorticoid receptor [1] = biological target: T2, Glucocorticoid receptor (Homo sapiens, UniProt P04150); experiment: Transrepression activity at GR in PMA-stimulated human A549 cells assessed as inhibition of AP1 response element-induced luciferase reporter gene activity; format: cell-based
T2 sequence (P04150 whole entry): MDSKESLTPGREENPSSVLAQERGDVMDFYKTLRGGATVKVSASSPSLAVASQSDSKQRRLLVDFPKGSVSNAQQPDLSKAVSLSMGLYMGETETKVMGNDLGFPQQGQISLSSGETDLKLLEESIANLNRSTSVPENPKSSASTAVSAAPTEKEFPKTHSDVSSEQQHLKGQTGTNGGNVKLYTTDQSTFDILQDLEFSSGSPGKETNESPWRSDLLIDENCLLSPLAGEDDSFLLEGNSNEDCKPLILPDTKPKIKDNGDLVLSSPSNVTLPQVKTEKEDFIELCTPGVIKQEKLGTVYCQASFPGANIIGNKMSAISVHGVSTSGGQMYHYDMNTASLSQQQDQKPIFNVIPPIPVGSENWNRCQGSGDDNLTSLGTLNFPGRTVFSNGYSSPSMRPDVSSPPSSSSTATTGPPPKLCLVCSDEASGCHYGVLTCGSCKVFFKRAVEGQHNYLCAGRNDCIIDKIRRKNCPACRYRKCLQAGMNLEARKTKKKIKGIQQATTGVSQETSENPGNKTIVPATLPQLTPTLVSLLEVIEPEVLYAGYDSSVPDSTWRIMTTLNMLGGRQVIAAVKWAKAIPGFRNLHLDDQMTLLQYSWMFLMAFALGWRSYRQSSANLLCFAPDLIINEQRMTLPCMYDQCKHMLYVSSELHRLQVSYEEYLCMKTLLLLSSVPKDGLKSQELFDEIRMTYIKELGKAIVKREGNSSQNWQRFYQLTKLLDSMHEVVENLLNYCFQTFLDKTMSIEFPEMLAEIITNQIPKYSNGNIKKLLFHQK

Glucocorticoid receptor [2] = biological target: T2, Glucocorticoid receptor; experiment: Displacement of FITC-dexamethasone from human recombinant glucocorticoid receptor alpha by fluorescence polarization assay
Estrogen receptor = biological target: T3, Estrogen receptor (Homo sapiens, UniProt P03372); experiment: Displacement of […] from estrogen receptor alpha by fluorescence polarization assay
T3 sequence (P03372 whole entry): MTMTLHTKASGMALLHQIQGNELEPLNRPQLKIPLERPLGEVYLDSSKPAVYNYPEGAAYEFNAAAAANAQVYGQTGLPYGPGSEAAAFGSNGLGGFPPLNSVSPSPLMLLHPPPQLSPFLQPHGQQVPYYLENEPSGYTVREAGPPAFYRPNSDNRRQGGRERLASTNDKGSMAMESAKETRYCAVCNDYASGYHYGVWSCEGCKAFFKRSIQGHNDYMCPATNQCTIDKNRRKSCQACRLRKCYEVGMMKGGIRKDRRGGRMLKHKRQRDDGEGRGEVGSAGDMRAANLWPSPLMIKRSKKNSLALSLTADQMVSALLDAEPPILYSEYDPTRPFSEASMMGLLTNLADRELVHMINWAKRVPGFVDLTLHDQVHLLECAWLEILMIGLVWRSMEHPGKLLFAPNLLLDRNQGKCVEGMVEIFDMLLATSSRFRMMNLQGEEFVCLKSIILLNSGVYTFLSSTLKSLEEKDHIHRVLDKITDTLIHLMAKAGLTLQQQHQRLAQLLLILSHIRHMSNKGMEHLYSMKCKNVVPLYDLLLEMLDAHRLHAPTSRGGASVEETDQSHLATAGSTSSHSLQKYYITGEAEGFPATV
In short: (§1)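 Fluorescence polarization competition binding: the test compound competes with a fluorescently labelled ligand for binding to the full-length receptor or its ligand-binding domain. IC50 is fitted from the polarization signal with a four-parameter logistic equation. Ki is derived by Cheng–Prusoff, Ki = IC50/(1 + ligand concentration/Kd). Values are means of duplicate experiments.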

Progesterone receptor = biological target: T4, Progesterone receptor (Homo sapiens, UniProt P06401); experiment: Displacement of […] from progesterone receptor by fluorescence polarization assay
T4 sequence (P06401 whole entry): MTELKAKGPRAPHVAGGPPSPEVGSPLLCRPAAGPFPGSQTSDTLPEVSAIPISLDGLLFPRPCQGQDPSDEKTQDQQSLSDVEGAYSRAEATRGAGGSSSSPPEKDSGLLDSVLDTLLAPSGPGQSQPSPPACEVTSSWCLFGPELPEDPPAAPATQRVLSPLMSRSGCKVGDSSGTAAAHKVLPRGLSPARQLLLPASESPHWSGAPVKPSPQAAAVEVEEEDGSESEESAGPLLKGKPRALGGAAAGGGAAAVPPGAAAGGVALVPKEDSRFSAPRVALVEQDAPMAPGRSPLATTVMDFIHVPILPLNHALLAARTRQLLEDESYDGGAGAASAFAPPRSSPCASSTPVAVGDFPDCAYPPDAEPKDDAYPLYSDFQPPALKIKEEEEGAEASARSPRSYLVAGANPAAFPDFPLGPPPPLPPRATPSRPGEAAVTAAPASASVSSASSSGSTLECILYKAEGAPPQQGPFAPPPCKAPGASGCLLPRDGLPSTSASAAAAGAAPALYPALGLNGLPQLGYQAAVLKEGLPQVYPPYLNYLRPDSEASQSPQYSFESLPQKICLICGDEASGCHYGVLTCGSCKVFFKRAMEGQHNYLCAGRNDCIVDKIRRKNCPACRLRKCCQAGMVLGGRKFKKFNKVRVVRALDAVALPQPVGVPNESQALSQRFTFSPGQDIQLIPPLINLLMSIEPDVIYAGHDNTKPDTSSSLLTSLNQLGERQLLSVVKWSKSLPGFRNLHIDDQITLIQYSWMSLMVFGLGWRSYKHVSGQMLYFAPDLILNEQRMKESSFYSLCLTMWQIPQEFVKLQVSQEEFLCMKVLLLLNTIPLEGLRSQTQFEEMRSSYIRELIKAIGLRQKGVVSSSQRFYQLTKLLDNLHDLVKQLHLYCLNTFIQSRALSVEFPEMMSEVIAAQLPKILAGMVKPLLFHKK
In short: as §1

Glucocorticoid receptor [3] = biological target: T2, Glucocorticoid receptor; experiment: Agonist activity at GR ligand binding domain expressed in human NP1 cells assessed as glucocorticoid response element transactivation by GAL4 luciferase reporter gene assay; format: cell-based
Glucocorticoid receptor [4] = biological target: T2, Glucocorticoid receptor; experiment: Transrepression activity at GR in IL-1-beta-stimulated human A549 cells assessed as inhibition of NF-kappaB-dependent E-selectin transcription by luciferase reporter gene assay; format: cell-based
[5] = Selectivity for human recombinant glucocorticoid receptor alpha over androgen receptor
[6] = Selectivity for human recombinant glucocorticoid receptor alpha over estrogen receptor alpha
[7] = biological target: T5, Mineralocorticoid receptor (Homo sapiens) (UniProt P08235); experiment: Antagonist activity at mineralocorticoid receptor in human A549 cells assessed as inhibition of 1.25 nM aldosterone-induced effect at 0.1 uM; format: functional, cell-based
T5 sequence (whole entry): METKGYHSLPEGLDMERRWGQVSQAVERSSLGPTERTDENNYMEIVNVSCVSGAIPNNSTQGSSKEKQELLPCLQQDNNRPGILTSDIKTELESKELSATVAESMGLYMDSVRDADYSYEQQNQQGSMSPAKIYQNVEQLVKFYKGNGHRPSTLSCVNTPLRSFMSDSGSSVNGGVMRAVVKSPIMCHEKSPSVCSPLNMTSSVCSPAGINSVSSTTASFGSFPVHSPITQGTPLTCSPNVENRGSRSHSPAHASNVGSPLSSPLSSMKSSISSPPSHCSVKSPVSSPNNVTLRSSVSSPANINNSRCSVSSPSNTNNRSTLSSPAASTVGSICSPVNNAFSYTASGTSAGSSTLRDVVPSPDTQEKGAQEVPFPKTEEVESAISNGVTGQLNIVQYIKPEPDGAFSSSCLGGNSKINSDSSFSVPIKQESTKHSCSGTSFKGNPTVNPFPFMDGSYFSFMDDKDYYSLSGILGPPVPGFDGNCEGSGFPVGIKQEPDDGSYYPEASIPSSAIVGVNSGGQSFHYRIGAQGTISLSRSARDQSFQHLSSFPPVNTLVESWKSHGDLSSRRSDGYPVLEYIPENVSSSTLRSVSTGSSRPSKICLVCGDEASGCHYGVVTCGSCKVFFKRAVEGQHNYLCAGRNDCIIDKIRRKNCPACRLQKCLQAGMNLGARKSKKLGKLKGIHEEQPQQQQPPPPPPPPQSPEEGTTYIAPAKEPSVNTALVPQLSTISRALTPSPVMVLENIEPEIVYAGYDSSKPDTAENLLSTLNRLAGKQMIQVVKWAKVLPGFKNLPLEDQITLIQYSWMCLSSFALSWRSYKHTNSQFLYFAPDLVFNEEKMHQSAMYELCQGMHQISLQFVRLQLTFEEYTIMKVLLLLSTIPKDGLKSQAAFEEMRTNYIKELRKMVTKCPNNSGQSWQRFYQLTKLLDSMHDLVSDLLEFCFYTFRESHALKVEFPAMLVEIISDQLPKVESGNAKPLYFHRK

[8] = Selectivity for human recombinant glucocorticoid receptor alpha over progesterone receptor

Structure (SMILES)	pKi (Androgen receptor)	pEC50 (Glucocorticoid receptor [1])	pKi (Glucocorticoid receptor [2])	pKi (Estrogen receptor)	pKi (Progesterone receptor)	pEC50 (Glucocorticoid receptor [3])	pEC50 (Glucocorticoid receptor [4])	fold change (FC) [5]	fold change (FC) [6]	inhibition [7]	fold change (FC) [8]
CC12CC(C)(C(=O)Nc3nncs3)C(c3ccccc31)c1ccccc12 (single isomer, unassigned; isomer A)	5.03	7.94	8.89	< 5.30	7.46	6.96	8.08	–	–	–	–
CC12CC(C)(C(=O)Nc3nccs3)C(c3ccccc31)c1ccccc12 (stereo in doubt; 17a)	5.54	8.28	9.00	< 5.30	7.51	6.93	8.85	–	–	–	–
CC1(C(=O)Nc2nccs2)CC2c3ccccc3C1c1ccccc12 (configuration not stated)	–	6.57	8.54	–	–	< 5.00	7.51	> 1000	> 1000	–	–

Now from value to molecule:

pKi (Androgen receptor)	pEC50 (Glucocorticoid receptor [1])	pKi (Glucocorticoid receptor [2])	pKi (Estrogen receptor)	pKi (Progesterone receptor)	pEC50 (Glucocorticoid receptor [3])	pEC50 (Glucocorticoid receptor [4])	fold change (FC) [5]	fold change (FC) [6]	inhibition [7]	fold change (FC) [8]	Structure (SMILES)
< 5.00	6.46	8.39	< 5.30	< 5.00	–	–	–	–	–	–	Cc1cnc(NC(=O)C2(C)CC3c4ccccc4C2c2ccccc23)s1 (single isomer, unassigned; isomer A) [listing 1 of 2 here]
–	–	–	–	–	–	–	–	–	5%	> 2500	Cc1cnc(NC(=O)C2(C)CC3c4ccccc4C2c2ccccc23)s1 (single isomer, unassigned; isomer A) [listing 2 of 2 here]
